Test results: ChEMBL document CHEMBL4152387, “Discovery of a Potent Grp94 Selective Inhibitor with Anti-Inflammatory Efficacy in a Mouse Model of Ulcerative Colitis” (J Med Chem, 2018)
The source made the active and inactive calls. The calls are words filed in the database; no cut-off is given here.

How the values were obtained:
Mus musculus [1] = test: Subacute toxicity in C57BL/6 mouse assessed as effect on lung at 30 to 90 mg/kg, ip qd for 2 weeks by hematoxylin and eosin staining analysis; type: organism-based; conditions: in vivo, 336 h
Mus musculus [2] = test: Anti-inflammatory activity in C57BL/6 mouse model of DSS-induced ulcerative colitis assessed reduction in TLR9 expression in colonic tissues at 10 to 30 mg/kg, ip qd co-administrated with DSS measured on day 7 post dose; type: functional, organism-based
In short: (§1)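 DSS colitis in male C57BL/6 mice (3% DSS, 7 days, ip qd 10 or 30 mg/kg, vehicle controls); colons flash-frozen at day 7, homogenized in lysis buffer with protease/phosphatase inhibitors. Equal protein by BCA run on SDS-PAGE, PVDF, 1% BSA block, primary antibodies 37 °C 1 h then 4 °C overnight, DyLight 800 secondary, infrared scan; β-actin loading control.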

[3] = Inhibition of FITC-geldanamycin binding to dog GST-tagged GRP94 N41 deletion mutant (69 to 337 residues) expressed in Escherichia coli BL21star (DE3) after 4 hrs by GM-FITC-based FP assay; design: species or system Canis lupus familiaris
[4] = target: T1, Heat shock protein HSP 90-alpha (Homo sapiens, UniProt P07900); test: Binding affinity to human His-tagged HSP90alpha N-terminal domain (1 to 236 residues) expressed in Escherichia coli BL21star (DE3) by biolayer interferometry
In short: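 His-tagged Hsp90N biotinylated in PBS pH 7.4 (one molar ratio), dialysed overnight, immobilized at 400 nM on streptavidin sensors; kinetics buffer PBS, 0.05% BSA, 0.01% Tween-20; four compound concentrations; 30 °C biolayer interferometry.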

Canis lupus familiaris [5] = organism: Canis lupus familiaris; test: Inhibition of FITC-geldanamycin binding to dog GST-tagged GRP94 N41 deletion mutant (69 to 337 residues) expressed in Escherichia coli BL21star (DE3) at 100 uM after 4 hrs by FP assay relative to control
Canis lupus familiaris [6] = organism: Canis lupus familiaris; test: Binding affinity to dog GST-tagged GRP94 N41 deletion mutant (69 to 337 residues) expressed in Escherichia coli BL21star (DE3) at 40 uM by NMR based CPMG assay
Canis lupus familiaris [7] = organism: Canis lupus familiaris; test: Binding affinity to dog His-tagged biotinylated GRP94 N41 deletion mutant (69 to 337 residues) expressed in Escherichia coli BL21star (DE3) assessed as dissociation constant by biolayer interferometry
In short: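 His-tagged Grp94N biotinylated at one molar ratio in PBS pH 7.4, dialysed overnight, loaded at 400 nM on streptavidin biosensors after 10 min prewetting in PBS, 0.05% BSA, 0.01% Tween-20. Four compound concentrations in this buffer tested; binding recorded at 30 °C by biolayer interferometry.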

Mus musculus [8] = test: In-vivo inhibition of HSP90/HSP70 pathway in C57BL/6 mouse model of DSS-induced ulcerative colitis assessed as effect on Akt expression in colonic tissues at 10 to 30 mg/kg, ip qd co-administrated with DSS measured on day 7 post dose; type: organism-based; in short: as §1
Mus musculus [9] = test: Anti-inflammatory activity in C57BL/6 mouse model of DSS-induced ulcerative colitis assessed reduction in p65 expression in colonic tissues at 10 to 30 mg/kg, ip qd co-administrated with DSS measured on day 7 post dose; type: functional, organism-based; in short: as §1
Mus musculus [10] = test: Subacute toxicity in C57BL/6 mouse assessed as effect on spleen at 30 to 90 mg/kg, ip qd for 2 weeks by hematoxylin and eosin staining analysis; type: organism-based; conditions: in vivo, 336 h
Mus musculus [11] = test: Anti-inflammatory activity in ip dosed C57BL/6 mouse model of DSS-induced ulcerative colitis assessed reduction in TNFalpha levels in colonic tissues co-administrated once daily with DSS measured on day 7 post dose by ELISA; type: functional, organism-based
In short: (§2)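 DSS colitis in male C57BL/6 mice (3% DSS in water, 7 days, ip qd co-dosing, vehicle controls). Serum and colons taken at sacrifice on day 7; colon homogenate supernatants and serum assayed for mouse TNFα and IL-6 by ELISA kits; n = 5 samples per group.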

Endoplasmin = Endoplasmin (Homo sapiens, UniProt P14625); test: Inhibition of GRP94 in human PANC1 cells assessed as down-regulation of integrin alphaL levels after 36 hrs by Western blot analysis; type: cell-based
In short: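 Panc-1 cells treated 36 h at indicated concentrations; cell surface protein extracted with a membrane-fractionation kit; Western blot for integrin α2 and αL with β-actin loading control, infrared fluorescent secondary detection.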

Mus musculus [12] = test: Subacute toxicity in C57BL/6 mouse assessed as effect on liver at 30 to 90 mg/kg, ip qd for 2 weeks by hematoxylin and eosin staining analysis; type: organism-based; conditions: in vivo, 336 h
Mus musculus [13] = test: Anti-inflammatory activity in ip dosed C57BL/6 mouse model of DSS-induced ulcerative colitis assessed reduction in IL6 levels in serum co-administrated once daily with DSS measured on day 7 post dose by ELISA; type: functional, organism-based; in short: as §2
Mus musculus [14] = test: Subacute toxicity in C57BL/6 mouse assessed as effect on kidneys at 30 to 90 mg/kg, ip qd for 2 weeks by hematoxylin and eosin staining analysis; type: organism-based; conditions: in vivo, 336 h
[15] = target: T1, Heat shock protein HSP 90-alpha; test: Inhibition of HSP90alpha in human PANC1 cells assessed as akt degradation at 1 to 5 uM after 36 hrs by Western blot analysis; type: cell-based
In short: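 Panc-1 cells treated 36 h; total protein lysate with protease/phosphatase inhibitors; equal protein by BCA on SDS-PAGE, PVDF, Western blot for Hsp70 and Akt, β-actin loading control; AT13387 reference.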

Chain of Endoplasmin (P14625 whole entry): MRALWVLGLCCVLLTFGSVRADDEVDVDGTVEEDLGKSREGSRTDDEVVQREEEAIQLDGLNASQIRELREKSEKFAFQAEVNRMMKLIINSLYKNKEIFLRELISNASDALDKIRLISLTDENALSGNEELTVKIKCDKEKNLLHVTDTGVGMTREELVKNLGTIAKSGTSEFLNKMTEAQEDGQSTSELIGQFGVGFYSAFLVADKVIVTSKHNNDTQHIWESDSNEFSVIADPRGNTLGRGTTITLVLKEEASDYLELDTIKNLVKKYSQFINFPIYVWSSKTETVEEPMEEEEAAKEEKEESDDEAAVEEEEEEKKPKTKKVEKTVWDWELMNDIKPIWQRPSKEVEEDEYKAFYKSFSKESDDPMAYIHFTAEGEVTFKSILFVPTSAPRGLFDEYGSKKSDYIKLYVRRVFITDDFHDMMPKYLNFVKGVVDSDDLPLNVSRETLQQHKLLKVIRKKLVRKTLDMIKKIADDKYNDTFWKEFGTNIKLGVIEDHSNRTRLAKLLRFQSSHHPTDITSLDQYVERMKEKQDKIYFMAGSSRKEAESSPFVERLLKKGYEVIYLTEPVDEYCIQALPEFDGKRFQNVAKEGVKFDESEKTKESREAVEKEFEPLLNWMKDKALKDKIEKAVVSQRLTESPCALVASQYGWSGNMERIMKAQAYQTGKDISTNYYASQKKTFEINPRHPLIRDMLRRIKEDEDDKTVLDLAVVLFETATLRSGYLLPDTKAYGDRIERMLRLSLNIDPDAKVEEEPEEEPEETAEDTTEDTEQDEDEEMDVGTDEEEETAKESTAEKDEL

CC(C)c1ccc(-c2ccc(N[C@H]3CC[C@H](O)CC3)c(C(N)=O)c2)cc1
Activity (Mus musculus [1]): Non-Toxic | Activity (Mus musculus [2]): Active | IC50 [3]: 0.002 µM | Kd [4]: 20.6 µM | inhibition (Canis lupus familiaris [5]): 100% | Activity (Canis lupus familiaris [6]): Active | K (Canis lupus familiaris [7]): 1.25 ×10⁻² /s | Activity (Mus musculus [8]): Non-Toxic | Activity (Mus musculus [9]): Active | Activity (Mus musculus [10]): Non-Toxic | Activity (Mus musculus [11]): Dose-dependent effect | inhibition (Endoplasmin): Dose-dependent effect | Activity (Mus musculus [12]): Non-Toxic | Activity (Mus musculus [13]): Dose-dependent effect | Activity (Mus musculus [14]): Non-Toxic | inhibition (INH) [15]: Not Active
